Shown are actives, neighbours in structure and some others; about 2.3% of the full set was active somewhere.
Arr AP2 block = inhibitors of beta-arrestin/AP2 binding, primary screen, biochemical, GPCR trafficking, flow cytometry; beta-arrestin 1 C-terminal peptide binding to AP2 beta2-adaptin appendage (human); FITC-arrestin peptide / GST-AP2 beads; AP2 beta2 appendage carries R879A mutation; inhibition, % at 10 µM; 340,000 tested, 0.31% active; AID 504490, 2011;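 active = inhibition above a set limit, near 3 SD of compounds lacking own fluorescence, cut at about 54% in these data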;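 also: plate controls were DMSO wells for no effect and 5 µM unlabelled arrestin peptide for full effect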
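Assay system: GST-AP2 R879A bound to glutathione beads, E. coli-expressed; Medium: PBS with 0.05% Tween 20 and 0.1% BSA; Also added: fluorescein-tagged arrestin peptide at 50 nM final; Timing: 12 min plus 1 h, RT; Measured by: flow cytometry, FL1 (488/535 nm); Evaluation: percent drop in bead-associated FITC signal.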
MEKK2 mut-MEK5 = MEK5 binding signal on mutant MEKK2 PB1, primary screen, biochemical, multiplex bead flow cytometry, Alexa488-MEK5; Alexa488-MEK5 binding to MEKK2 mutant; 290,000 tested, 0.35% active; percent response, % at 10 µM; in the data active = percent response above about 24%, passing the limit was not always enough
MEKK3 PB1 HTS = modulators of MEKK3-MEK5 PB1 binding, primary screen, biochemical, wildtype MEKK3, multiplex bead flow cytometry, Alexa488-MEK5; bead-based flow cytometry, Alexa488-MEK5 binding to MEKK3; actives lie on both sides; 0 = blocked by unlabeled MEK5, 100 = vehicle; Mitogen-activated protein kinase kinase kinase 3 (Homo sapiens), Q99759; AID 1529, 2009; 290,000 tested, 1.4% active; binding response (% of control), % at 10 µM;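 active = binding response more than 3 SD above or below the average of its plate-row segment, actives on both sides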;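 also: Alexa488 bead fluorescence after subtracting the streptavidin-only scavenger bead signal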
Target sequence (Q99759 whole entry, looked up): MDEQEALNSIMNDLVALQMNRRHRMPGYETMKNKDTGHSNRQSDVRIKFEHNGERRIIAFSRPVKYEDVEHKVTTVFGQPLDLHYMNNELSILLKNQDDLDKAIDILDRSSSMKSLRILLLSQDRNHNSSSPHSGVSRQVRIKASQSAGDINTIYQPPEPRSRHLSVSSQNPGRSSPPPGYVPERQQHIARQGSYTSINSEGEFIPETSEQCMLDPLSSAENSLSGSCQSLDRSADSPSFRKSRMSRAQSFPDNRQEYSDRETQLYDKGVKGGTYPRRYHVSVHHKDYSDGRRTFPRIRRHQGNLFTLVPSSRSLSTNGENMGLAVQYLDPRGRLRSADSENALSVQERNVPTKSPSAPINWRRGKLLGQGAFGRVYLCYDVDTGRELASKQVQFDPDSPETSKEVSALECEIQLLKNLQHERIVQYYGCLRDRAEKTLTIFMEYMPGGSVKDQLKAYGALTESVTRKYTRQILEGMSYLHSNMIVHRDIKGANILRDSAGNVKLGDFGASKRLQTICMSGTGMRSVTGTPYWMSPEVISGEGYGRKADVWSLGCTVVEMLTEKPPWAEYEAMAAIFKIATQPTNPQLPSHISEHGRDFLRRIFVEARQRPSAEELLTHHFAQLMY
MEKK2 WT-MEK5 = modulators of MEK5 binding to wildtype MEKK2, primary screen, biochemical, multiplex bead flow cytometry, Alexa488-MEK5. Mitogen-activated protein kinase kinase kinase 2 (Homo sapiens), Q9Y2U5. Alexa488-MEK5 binding to MEKK2 WT; actives lie on both sides. binding response (% of control), % at 10 µM. 290,000 tested, 1.1% active. AID 1531, 2009; in the data active = binding response below about 67% or above about 130%
MEKK2wt confirm = modulators of MEK5 binding to wildtype MEKK2, confirmation, biochemical, single concentration, multiplex bead flow cytometry. shares compounds with MEKK3 PB1 HTS. Alexa488-MEK5 binding to MEKK2 WT; actives lie on both sides. binding response (% of control), % at 10 µM. 5,900 tested, 2.4% active. AID 1892, 2009; in the data active = binding response below about 16% or above about 210%; inactive = in between
MEKK2mut-MEK5 = mutant MEKK2 PB1-MEK5 binding signal retest – biochemical, single concentration, multiplex bead flow cytometry, confirmation; shares compounds with MEKK3 PB1 HTS; 5,900 tested, 2% active; percent response, % at 10 µM; AID 1893, 2009; Alexa488-MEK5 binding to MEKK2 mutant; in the data active = percent response mostly above about 71%, no sharp cut-off; inactive = mostly below about 38%;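 also: higher means compound restores mutant binding toward wildtype level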
MEKK3-MEK5 inh = MEKK3 wild-type PB1 binding to MEK5, inhibitors, confirmation, biochemical, bead multiplex flow cytometry, single concentration, wildtype; shares compounds with MEKK3 PB1 HTS; AID 1894, 2009; binding response (% of control), % at 10 µM; Alexa488-MEK5 binding to MEKK3; hits give low values; 5,900 tested, 1.8% active;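 active = binding response below 72% of control, or above a set upper limit, though filed actives all read lower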;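 also: 100% = DMSO only wells and 0% = binding blocked by excess unlabeled MEK5; lower values mean stronger disruption of MEK5 binding to MEKK3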
An asterisk follows results filed as active; [ ] = dose if it differs, or a comment.

Results for CC12CCC(=O)N1C(C(=O)OCC(=O)Nc1cccc(S(=O)(=O)N3CCCCCC3)c1)CS2 (stereo not given) ?
Arr AP2 block: 3; MEKK2 mut-MEK5: 2; MEKK3 PB1 HTS: 107; MEKK2 WT-MEK5: 106

Results for COc1cc(O)c(C(CC(=O)N2CCOCC2)c2cc(OC)c(OC)c(OC)c2)c(OC)c1 (stereo not given) ?
Arr AP2 block: 2; MEKK2 mut-MEK5: 3; MEKK3 PB1 HTS: 126; MEKK2 WT-MEK5: 154*; MEKK2wt confirm: 97; MEKK2mut-MEK5: 2; MEKK3-MEK5 inh: 101

What do the screens show for `CC12CCC(C(=O)N(NC(=O)c3ccccc3Cl)C1=O)C2(C)C` (stereo not given)?
Arr AP2 block: -8; MEKK2 mut-MEK5: -1; MEKK3 PB1 HTS: 104; MEKK2 WT-MEK5: 102

Results for CN(CC(=O)Nc1cccc(F)c1)C(=O)C1CCC(C(=O)N(C)CC(=O)Nc2cccc(F)c2)CC1 (stereo not given) ?
Arr AP2 block: 6

Results for CN(C)C(CNC(=O)CNC(=O)Cc1cccc2ccccc12)c1ccccc1 (stereo not given) ?
Arr AP2 block: 20; MEKK2 mut-MEK5: -3; MEKK3 PB1 HTS: 99; MEKK2 WT-MEK5: 98

How did CC1(C)CC2CC(C)(CN2C(=O)C23CCC(C)(C(=O)C2)C3(C)C)C1 (stereo not given) do in these assays?
Arr AP2 block: 15; MEKK2 mut-MEK5: 0; MEKK3 PB1 HTS: 128*; MEKK2 WT-MEK5: 102; MEKK2wt confirm: 92; MEKK2mut-MEK5: -8; MEKK3-MEK5 inh: 97

Results for O=C(NCC1CCCO1)c1csc2c1CCCCC2 (stereo not given) ?
Arr AP2 block: 2; MEKK2 mut-MEK5: -39; MEKK3 PB1 HTS: 0.0*[inhibitor]; MEKK2 WT-MEK5: -4.0*[inhibitor]; MEKK2wt confirm: 107; MEKK2mut-MEK5: 9; MEKK3-MEK5 inh: 106

Results for Cc1ccc(N=Cc2sc(O)c3ccccc23)c(C)c1 ?
Arr AP2 block: 2; MEKK2 mut-MEK5: 7; MEKK3 PB1 HTS: 119; MEKK2 WT-MEK5: 135*; MEKK2wt confirm: 113; MEKK2mut-MEK5: 7; MEKK3-MEK5 inh: 109

What do the screens show for `N#C/C(=C\C=C\c1ccccc1[N+](=O)[O-])C(=O)NC1CCCCC1`?
Arr AP2 block: 12; MEKK2 mut-MEK5: -1; MEKK3 PB1 HTS: 99; MEKK2 WT-MEK5: 94

What do the screens show for `O=[N+]([O-])c1ccccc1CN1CCN(Cc2ccccn2)CC1`?
Arr AP2 block: 10; MEKK2 mut-MEK5: -84; MEKK3 PB1 HTS: 2.0*[inhibitor]; MEKK2 WT-MEK5: 1.0*[inhibitor]; MEKK2wt confirm: 97; MEKK2mut-MEK5: -3; MEKK3-MEK5 inh: 96

How did CCCN1C(=O)/C(=C/C=C2\N(CC)c3ccccc3C2(C)C)SC1=S do in these assays?
Arr AP2 block: 5; MEKK2 mut-MEK5: 151*; MEKK3 PB1 HTS: 68*[inhibitor]; MEKK2 WT-MEK5: 134; MEKK2wt confirm: 71; MEKK2mut-MEK5: -14; MEKK3-MEK5 inh: 90

How did N#Cc1c(N)nc2c(c1-c1ccccc1)CCC2 do in these assays?
Arr AP2 block: 4; MEKK2 mut-MEK5: 3; MEKK3 PB1 HTS: 101; MEKK2 WT-MEK5: 97

What do the screens show for `CCOc1ccc(-n2c(COc3ccccc3)nnc2SCC(N)=O)cc1`?
Arr AP2 block: -7; MEKK2 mut-MEK5: 5; MEKK3 PB1 HTS: 122*; MEKK2 WT-MEK5: 106; MEKK2wt confirm: 98; MEKK2mut-MEK5: -2; MEKK3-MEK5 inh: 103

How did COc1ccc(Nc2nc(N3CCCC3)c3ccccc3n2)cc1 do in these assays?
Arr AP2 block: 3; MEKK2 mut-MEK5: 45*; MEKK3 PB1 HTS: 107; MEKK2 WT-MEK5: 185*; MEKK2wt confirm: 159; MEKK2mut-MEK5: 44; MEKK3-MEK5 inh: 109

How did COc1ccc(NC(=O)N/C=C/c2ccco2)cc1 do in these assays?
Arr AP2 block: 37; MEKK2 mut-MEK5: -4; MEKK3 PB1 HTS: 106; MEKK2 WT-MEK5: 95

Results for O=C(NNC(=O)c1ccccc1Cl)c1ccc2c(c1)OCCO2 ?
Arr AP2 block: -14

Results for CC1CCc2nc3sc4c(c3c(N)c2C1)CCCC4 (stereo not given) ?
Arr AP2 block: -2; MEKK2 mut-MEK5: -3; MEKK3 PB1 HTS: 88; MEKK2 WT-MEK5: 91

Results for Cc1c(N=C2SCC(=O)N2/N=C/c2ccccc2)c(=O)n(-c2ccccc2)n1C ?
Arr AP2 block: 26; MEKK2 mut-MEK5: 0; MEKK3 PB1 HTS: 129*; MEKK2 WT-MEK5: 102; MEKK2wt confirm: 97; MEKK2mut-MEK5: 0; MEKK3-MEK5 inh: 100

What do the screens show for `Cc1cc(CN(C)Cc2ccc(OCC(O)CN(C)Cc3ccccc3)cc2)on1` (stereo not given)?
Arr AP2 block: -1; MEKK2 mut-MEK5: -19; MEKK3 PB1 HTS: 66; MEKK2 WT-MEK5: 77

Results for CC(=O)c1sc(NC(=O)C(C)C)nc1C ?
Arr AP2 block: 13; MEKK2 mut-MEK5: 5; MEKK3 PB1 HTS: 105; MEKK2 WT-MEK5: 107

How did COc1ccccc1CNC(=O)CSc1nnc2c(Cl)cc(C(F)(F)F)cn12 do in these assays?
Arr AP2 block: -10; MEKK2 mut-MEK5: 1; MEKK3 PB1 HTS: 137*; MEKK2 WT-MEK5: 109; MEKK2wt confirm: 109; MEKK2mut-MEK5: 5; MEKK3-MEK5 inh: 109

What do the screens show for `COc1cc(O)c(C(CC(=O)N2CCCC(C)C2)c2ccc3c(c2)OCO3)c(OC)c1` (stereo not given)?
Arr AP2 block: -1; MEKK2 mut-MEK5: 2; MEKK3 PB1 HTS: 121; MEKK2 WT-MEK5: 142*; MEKK2wt confirm: 104; MEKK2mut-MEK5: 1; MEKK3-MEK5 inh: 98

What do the screens show for `CCOC(=O)/C(=N/Nc1ccccc1)Sc1nnnn1-c1ccc(C)cc1`?
Arr AP2 block: 6; MEKK2 mut-MEK5: 4; MEKK3 PB1 HTS: 129*; MEKK2 WT-MEK5: 105; MEKK2wt confirm: 100; MEKK2mut-MEK5: -2; MEKK3-MEK5 inh: 97

What do the screens show for `Cc1nc(C)c(C(=O)NCc2ccc(Cl)cc2)o1`?
Arr AP2 block: 3; MEKK2 mut-MEK5: -6; MEKK3 PB1 HTS: 76*[inhibitor]; MEKK2 WT-MEK5: 81; MEKK2wt confirm: 99; MEKK2mut-MEK5: -2; MEKK3-MEK5 inh: 104

Screening data as filed in PubChem.
